Laboratory results as given in ChEMBL document CHEMBL4765342, “Substituted benzothiophene and benzofuran derivatives as a novel class of bone morphogenetic Protein-2 upregulators: Synthesis, anti-osteoporosis efficacies in ovariectomized rats and a zebrafish model, and ADME properties” (Eur J Med Chem, 2020).
The source made the active and inactive calls. No cut-off for these calls is given here.

Legend:
[1] = molecular target: Runt-related transcription factor 2 (Mus musculus) (UniProt Q08775); experiment: Upregulation of Runx2 transcriptional activity in mouse MC3T3-E1 cells transfected with p6OSE2-luc at 10 uM incubated for 48 hrs by firefly luciferase reporter gene assay relative to control; type: cell-based; conditions: filed as activator
Method in brief: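 MC3T3-E1 cells reverse-transfected in suspension with p6OSE2-luc (Runx2-responsive reporter), 100 ng DNA per well, 10^5 cells/ml in α-MEM with 10% FBS, 37 °C in CO2. After 24 h the medium was replaced with complete medium containing compound, with lovastatin as positive control. Firefly luciferase read after a further 48 h as relative luminescence units. Significance by Dunnett's test.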

MC3T3-E1 = experiment: Cytotoxicity against mouse MC3T3-E1 cells at 100 uM; type: cell-based; conditions: mc3t3-e1, 100 µM
Rattus norvegicus [2] = experiment: Antiosteoporotic activity in Sprague-Dawley rat model of OVX-induced bone loss assessed as increase in number of trabeculae at 5 mg/kg, ig administered for 3 months with 1 day break after 6 consecutive days administration; type: functional, organism-based
Method in brief: (§1)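 Female SD rats given bilateral ovariectomy (sham: fat tissue removed instead), adapted 1 week beforehand; dosing began on postoperative day 10, n = 10 per group. Test drugs as 3 mg/mL suspension by gavage; raloxifene hydrochloride at 0.5 mg/mL. Controls got water. Tetracycline 30 mg/kg ip 16 and 3 days before euthanasia. Tibia stained sections give trabecular morphology and TBV%. BMD of L4-6 measured by densitometry under pentobarbital 45 mg/kg anaesthesia. Reported as mean ± SD.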

Rattus norvegicus [3] = experiment: Antiosteoporotic activity in Sprague-Dawley rat model of OVX-induced bone loss assessed as increase in thickness of trabeculae at 5 mg/kg, ig administered for 3 months with 1 day break after 6 consecutive days administration; type: functional, organism-based; method in brief: as §1
Rattus norvegicus [4] = experiment: Antiosteoporotic activity in Sprague-Dawley rat model of OVX-induced bone loss assessed as narrowed gap between trabeculae at 5 mg/kg, ig administered for 3 months with 1 day break after 6 consecutive days administration; type: functional, organism-based; method in brief: as §1
Rattus norvegicus [5] = experiment: Antiosteoporotic activity in Sprague-Dawley rat model of OVX-induced bone loss assessed as increase in trabecular bone volume at 5 mg/kg, ig administered for 3 months with 1 day break after 6 consecutive days administration; type: functional, organism-based; method in brief: as §1
Rattus norvegicus [6] = experiment: Antiosteoporotic activity in Sprague-Dawley rat model of OVX-induced bone loss assessed as increase in trabecular bone mineral density at 5 mg/kg, ig administered for 3 months with 1 day break after 6 consecutive days administration; type: functional, organism-based; method in brief: as §1

Runt-related transcription factor 2 (Mus musculus), sequence (Q08775 whole entry): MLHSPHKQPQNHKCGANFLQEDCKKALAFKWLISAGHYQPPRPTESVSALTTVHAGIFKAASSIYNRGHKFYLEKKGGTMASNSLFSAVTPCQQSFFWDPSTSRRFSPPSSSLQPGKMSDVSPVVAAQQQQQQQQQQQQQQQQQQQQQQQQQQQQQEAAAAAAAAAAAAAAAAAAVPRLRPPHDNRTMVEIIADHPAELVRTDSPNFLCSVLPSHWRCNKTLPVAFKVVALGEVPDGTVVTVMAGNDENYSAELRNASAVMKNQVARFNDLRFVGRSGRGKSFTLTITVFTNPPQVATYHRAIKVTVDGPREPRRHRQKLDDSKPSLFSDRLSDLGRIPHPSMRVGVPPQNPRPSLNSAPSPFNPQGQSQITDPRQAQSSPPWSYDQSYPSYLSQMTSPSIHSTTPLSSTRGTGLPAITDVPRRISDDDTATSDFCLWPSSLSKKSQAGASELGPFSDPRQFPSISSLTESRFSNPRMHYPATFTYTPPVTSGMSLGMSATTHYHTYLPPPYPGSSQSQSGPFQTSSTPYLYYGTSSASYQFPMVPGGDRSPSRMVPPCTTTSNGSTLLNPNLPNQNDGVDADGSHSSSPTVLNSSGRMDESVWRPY

| SMILES | Activity [1] | Activity (MC3T3-E1) | Activity (Rattus norvegicus [2]) | Activity (Rattus norvegicus [3]) | Activity (Rattus norvegicus [4]) | Activity (Rattus norvegicus [5]) | Activity (Rattus norvegicus [6]) |
| --- | --- | --- | --- | --- | --- | --- | --- |
| CC[C@H](C)C(=O)O[C@H]1C[C@@H](C)C=C2C=C[C@H](C)[C@H](CC[C@@H]3C[C@@H](O)CC(=O)O3)[C@H]21 [LOVASTATIN] | 256% | Toxic |  |  |  |  |  |
| O=C(c1ccc(OCCN2CCCCC2)cc1)c1c(-c2ccc(O)cc2)sc2cc(O)ccc12 |  |  | Active | Active | Active | Active | Active |
